In brackets after ≈: the same amount, converted by molar mass. Each block holds one molecule with its values, some of them ahead of it.
How the values were obtained:
[1] = Fraction unbound in rat plasma at 10 uM after 18 hrs by equilibrium dialysis method; format: ADME, cell-free
Acetyl-CoA carboxylase 2 = Acetyl-CoA carboxylase 2 (Homo sapiens, UniProt O00763); assay: Inhibition of human recombinant his-tagged ACC2 expressed in baculovirus/Sf9 cell assessed as inorganic phosphate formation […] measured after 1.5 hrs by Malachite green reagent method
[2] = Clearance in Sprague-Dawley rat at 3 to 5 umol/kg, iv; format: ADME, organism-based; settings: in vivo
[3] = Lipophilicity, log D of the compound; format: physicochemical; settings: octanol/water
[4] = Intrinsic clearance in human liver microsome at 1 uM after 30 mins by LC-UV/MS analysis; format: ADME; settings: liver microsomes
[5] = Fraction unbound in human plasma at 10 uM after 18 hrs by equilibrium dialysis method; format: ADME, cell-free
[6] = Solubility of the compound after 16 hrs by LC-UV/MS analysis; format: physicochemical
Rattus norvegicus [7] = assay: Ratio of […] to fraction unbound in Sprague-Dawley rat at 3 to 5 umol/kg, iv; format: ADME, organism-based; settings: in vivo
Homo sapiens = organism: Homo sapiens; assay: Ratio IC50 for human ACC2 to IC50 for human ACC1
Acetyl-CoA carboxylase 1 [8] = biological target: Acetyl-CoA carboxylase 1 (Homo sapiens, UniProt Q13085); assay: Inhibition of human recombinant his-tagged ACC1 expressed in baculovirus/Sf9 cell assessed as inorganic phosphate formation […] measured after 1.5 hrs by Malachite green reagent method
CYP2C9 = CYP2C9 (Homo sapiens, UniProt P11712); assay: Inhibition of CYP2C9 at 13 uM; format: ADME
CYP3A4 = CYP3A4 (Homo sapiens, UniProt P08684); assay: Inhibition of CYP3A4 at 13 uM; format: ADME
CYP2C19 = CYP2C19 (Homo sapiens, UniProt P33261); assay: Inhibition of CYP2C19 at 13 uM; format: ADME
CYP2D6 = CYP2D6 (Homo sapiens, UniProt P10635); assay: Inhibition of CYP2D6 at 13 uM; format: ADME
CYP1A2 = biological target: T1, CYP1A2 (Homo sapiens, UniProt P05177); assay: Inhibition of CYP1A2 at 13 uM; format: ADME
T1 sequence (P05177 whole entry): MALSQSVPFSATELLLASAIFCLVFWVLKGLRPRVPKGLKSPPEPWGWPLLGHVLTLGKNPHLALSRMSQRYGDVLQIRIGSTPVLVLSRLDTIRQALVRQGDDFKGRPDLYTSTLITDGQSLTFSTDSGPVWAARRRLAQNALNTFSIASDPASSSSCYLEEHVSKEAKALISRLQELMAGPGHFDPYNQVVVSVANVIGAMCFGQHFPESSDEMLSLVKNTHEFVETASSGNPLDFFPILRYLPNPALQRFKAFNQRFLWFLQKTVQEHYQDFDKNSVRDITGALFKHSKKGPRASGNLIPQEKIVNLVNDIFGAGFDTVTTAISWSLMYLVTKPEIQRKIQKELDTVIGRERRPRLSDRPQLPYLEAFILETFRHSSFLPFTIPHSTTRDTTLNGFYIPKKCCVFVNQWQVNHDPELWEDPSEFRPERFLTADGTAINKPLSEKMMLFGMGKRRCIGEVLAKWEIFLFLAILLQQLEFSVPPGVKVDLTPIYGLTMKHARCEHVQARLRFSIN

Rattus norvegicus [9] = assay: Antiobesity activity in obese Zucker rat assessed as reduction in hepatic malonyl-coA level, iv administered 2 hrs; format: functional; set-up: scale not given: the % may be the effect or the level left
Summary of the method: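 Obese Zucker rats were anaesthetized with Inactin (180 mg/kg ip), tracheotomized and fitted with carotid and jugular catheters. After 1.5 h post-surgery stabilization at 37.5 °C, compound or vehicle was infused iv; lean vehicle controls were included. Hepatic malonyl-CoA was measured by ion-pair HPLC–negative ESI MS/MS against a ¹³C₃ internal standard and related to plasma free exposure (fu×Cp/rat ACC2 IC50).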

Cytochrome P450 3A4 = Cytochrome P450 3A4 (Homo sapiens, UniProt P08684); assay: Inhibition of CYP3A4; format: ADME
Cytochrome P450 2C9 = Cytochrome P450 2C9 (Homo sapiens, UniProt P11712); assay: Inhibition of CYP2C9; format: ADME
Cytochrome P450 1A2 = biological target: T2, Cytochrome P450 1A2 (Homo sapiens, UniProt P05177); assay: Inhibition of CYP1A2; format: ADME
T2 sequence (P05177 whole entry): T1 sequence (P05177 whole entry)

[10] = Clearance in C57BL/6 mouse at 20 umol/kg, iv and 20 umol/kg, po; format: ADME, organism-based; settings: in vivo
[11] = Half life in C57BL/6 mouse at 20 umol/kg, po; format: ADME, organism-based; settings: in vivo
[12] = Oral bioavailability in C57BL/6 mouse at 20 umol/kg; format: ADME, organism-based; settings: in vivo
[13] = Volume of distribution in C57BL/6 mouse at 20 umol/kg, iv and 20 umol/kg, po; format: ADME, organism-based; settings: in vivo
Acetyl-CoA carboxylase 1 [14] = biological target: Acetyl-CoA carboxylase 1 (Rattus norvegicus, UniProt P11497); assay: Inhibition of rat ACC1 assessed as inorganic phosphate generation preincubated for 5 mins measured after 1.5 hrs using Malachite green reagent method
[15] = biological target: Acetyl-Coenzyme A carboxylase 2 (Rattus norvegicus, UniProt Q1HEC0); assay: Inhibition of ACC2 […] preincubated for 15 mins measured after 1.5 hrs using Malachite green reagent method
[16] = biological target: Voltage-gated inwardly rectifying potassium channel KCNH2 (Homo sapiens, UniProt Q12809)

Sequence of Acetyl-CoA carboxylase 2 (O00763 whole entry): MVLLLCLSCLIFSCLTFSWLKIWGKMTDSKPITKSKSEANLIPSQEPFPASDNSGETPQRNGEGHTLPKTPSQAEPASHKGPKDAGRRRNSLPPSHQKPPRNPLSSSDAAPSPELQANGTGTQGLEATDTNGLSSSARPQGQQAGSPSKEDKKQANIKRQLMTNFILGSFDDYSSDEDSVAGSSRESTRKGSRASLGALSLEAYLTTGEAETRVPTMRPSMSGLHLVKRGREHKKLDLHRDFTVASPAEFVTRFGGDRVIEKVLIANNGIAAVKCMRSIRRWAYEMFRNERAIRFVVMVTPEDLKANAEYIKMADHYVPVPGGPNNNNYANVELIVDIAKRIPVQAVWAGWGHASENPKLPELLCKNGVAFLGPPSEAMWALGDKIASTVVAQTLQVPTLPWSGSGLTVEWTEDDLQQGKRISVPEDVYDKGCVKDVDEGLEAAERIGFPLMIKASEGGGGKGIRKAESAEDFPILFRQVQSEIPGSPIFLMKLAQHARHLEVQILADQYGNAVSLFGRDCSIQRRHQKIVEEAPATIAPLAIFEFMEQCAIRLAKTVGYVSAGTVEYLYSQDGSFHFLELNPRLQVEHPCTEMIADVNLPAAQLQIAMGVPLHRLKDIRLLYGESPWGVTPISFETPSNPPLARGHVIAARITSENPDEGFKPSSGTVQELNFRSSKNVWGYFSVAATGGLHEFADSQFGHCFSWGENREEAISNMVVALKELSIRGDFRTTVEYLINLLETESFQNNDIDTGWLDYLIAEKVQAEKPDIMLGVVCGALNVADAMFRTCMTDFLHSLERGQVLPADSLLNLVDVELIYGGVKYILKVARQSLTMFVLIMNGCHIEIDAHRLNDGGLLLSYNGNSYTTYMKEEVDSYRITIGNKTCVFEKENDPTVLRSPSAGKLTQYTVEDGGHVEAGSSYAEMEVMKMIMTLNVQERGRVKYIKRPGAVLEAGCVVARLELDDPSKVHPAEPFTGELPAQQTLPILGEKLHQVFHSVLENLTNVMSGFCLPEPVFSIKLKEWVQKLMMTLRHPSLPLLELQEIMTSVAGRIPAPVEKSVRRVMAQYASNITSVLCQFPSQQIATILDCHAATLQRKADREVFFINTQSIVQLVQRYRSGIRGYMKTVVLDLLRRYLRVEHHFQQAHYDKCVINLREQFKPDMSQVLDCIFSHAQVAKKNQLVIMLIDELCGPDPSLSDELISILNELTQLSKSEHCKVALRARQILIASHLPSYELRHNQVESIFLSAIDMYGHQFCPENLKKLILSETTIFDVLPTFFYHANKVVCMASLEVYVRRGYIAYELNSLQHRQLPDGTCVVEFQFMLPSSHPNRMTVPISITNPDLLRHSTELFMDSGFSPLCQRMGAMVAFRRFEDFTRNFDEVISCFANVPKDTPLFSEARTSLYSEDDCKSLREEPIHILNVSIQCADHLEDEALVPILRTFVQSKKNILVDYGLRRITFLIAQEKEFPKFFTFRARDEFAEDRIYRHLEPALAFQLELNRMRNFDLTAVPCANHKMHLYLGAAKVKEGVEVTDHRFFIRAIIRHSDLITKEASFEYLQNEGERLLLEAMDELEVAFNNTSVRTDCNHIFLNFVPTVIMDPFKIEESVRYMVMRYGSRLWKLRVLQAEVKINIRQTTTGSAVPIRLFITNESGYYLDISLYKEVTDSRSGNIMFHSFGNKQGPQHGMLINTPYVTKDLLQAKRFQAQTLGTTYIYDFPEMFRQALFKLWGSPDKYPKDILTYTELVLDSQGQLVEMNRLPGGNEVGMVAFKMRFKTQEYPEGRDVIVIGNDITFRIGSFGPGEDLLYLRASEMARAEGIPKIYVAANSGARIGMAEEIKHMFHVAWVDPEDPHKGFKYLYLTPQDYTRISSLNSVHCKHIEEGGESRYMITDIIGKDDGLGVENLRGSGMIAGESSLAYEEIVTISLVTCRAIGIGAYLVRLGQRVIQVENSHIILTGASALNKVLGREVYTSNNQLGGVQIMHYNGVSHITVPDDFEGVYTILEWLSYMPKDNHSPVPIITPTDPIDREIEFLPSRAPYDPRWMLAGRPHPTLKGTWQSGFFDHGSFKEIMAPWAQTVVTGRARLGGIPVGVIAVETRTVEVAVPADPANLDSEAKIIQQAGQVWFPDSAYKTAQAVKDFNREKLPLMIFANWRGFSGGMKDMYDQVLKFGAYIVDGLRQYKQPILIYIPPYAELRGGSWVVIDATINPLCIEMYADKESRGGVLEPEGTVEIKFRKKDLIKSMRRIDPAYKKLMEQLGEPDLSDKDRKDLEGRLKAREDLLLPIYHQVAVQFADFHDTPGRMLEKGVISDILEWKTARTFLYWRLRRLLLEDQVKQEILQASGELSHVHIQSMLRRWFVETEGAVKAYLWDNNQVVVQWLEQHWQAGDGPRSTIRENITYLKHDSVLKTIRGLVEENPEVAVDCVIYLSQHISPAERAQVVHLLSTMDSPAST
Sequence of CYP2C19 (P33261 whole entry): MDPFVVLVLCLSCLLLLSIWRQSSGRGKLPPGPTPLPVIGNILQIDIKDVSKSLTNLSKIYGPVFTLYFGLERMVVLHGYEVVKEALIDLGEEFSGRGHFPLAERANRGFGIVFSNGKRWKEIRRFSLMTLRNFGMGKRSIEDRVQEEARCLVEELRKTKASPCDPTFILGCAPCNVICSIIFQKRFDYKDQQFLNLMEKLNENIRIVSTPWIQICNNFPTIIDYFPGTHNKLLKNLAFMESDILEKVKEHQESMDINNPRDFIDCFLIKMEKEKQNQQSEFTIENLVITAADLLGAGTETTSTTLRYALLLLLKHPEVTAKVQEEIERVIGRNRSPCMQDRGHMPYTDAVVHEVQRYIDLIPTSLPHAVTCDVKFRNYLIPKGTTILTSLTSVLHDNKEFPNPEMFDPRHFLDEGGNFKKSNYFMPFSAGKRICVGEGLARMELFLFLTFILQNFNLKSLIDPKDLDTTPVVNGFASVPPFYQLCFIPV
Sequence of CYP2C9 (P11712 whole entry): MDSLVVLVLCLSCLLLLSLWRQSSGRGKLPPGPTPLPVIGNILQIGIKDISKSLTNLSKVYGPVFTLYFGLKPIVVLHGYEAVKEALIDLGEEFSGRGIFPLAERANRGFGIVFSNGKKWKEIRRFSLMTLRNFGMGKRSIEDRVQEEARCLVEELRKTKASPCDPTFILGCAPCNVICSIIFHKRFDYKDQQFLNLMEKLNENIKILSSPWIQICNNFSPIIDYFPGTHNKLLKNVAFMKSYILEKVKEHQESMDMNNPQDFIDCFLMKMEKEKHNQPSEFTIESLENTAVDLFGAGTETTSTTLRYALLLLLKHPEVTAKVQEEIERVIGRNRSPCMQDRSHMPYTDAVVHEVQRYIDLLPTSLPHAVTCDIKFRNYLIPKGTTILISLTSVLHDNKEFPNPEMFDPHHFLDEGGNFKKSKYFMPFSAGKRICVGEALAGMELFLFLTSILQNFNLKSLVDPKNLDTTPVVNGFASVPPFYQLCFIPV
Sequence of CYP2D6 (P10635 whole entry): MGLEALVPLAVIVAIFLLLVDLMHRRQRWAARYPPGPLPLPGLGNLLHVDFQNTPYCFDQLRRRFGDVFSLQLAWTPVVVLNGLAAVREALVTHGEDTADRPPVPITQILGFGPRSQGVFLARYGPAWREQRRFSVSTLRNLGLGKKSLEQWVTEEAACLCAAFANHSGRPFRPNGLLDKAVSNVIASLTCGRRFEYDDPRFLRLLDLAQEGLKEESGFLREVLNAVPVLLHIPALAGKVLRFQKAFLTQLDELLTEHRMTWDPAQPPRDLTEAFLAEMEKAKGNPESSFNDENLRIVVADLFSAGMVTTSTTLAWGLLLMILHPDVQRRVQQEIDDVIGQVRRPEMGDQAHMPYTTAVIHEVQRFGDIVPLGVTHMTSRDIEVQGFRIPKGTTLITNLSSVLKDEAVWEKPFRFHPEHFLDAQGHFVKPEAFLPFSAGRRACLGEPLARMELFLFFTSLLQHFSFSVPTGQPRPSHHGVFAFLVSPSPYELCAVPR
Sequence of CYP3A4 (P08684 whole entry): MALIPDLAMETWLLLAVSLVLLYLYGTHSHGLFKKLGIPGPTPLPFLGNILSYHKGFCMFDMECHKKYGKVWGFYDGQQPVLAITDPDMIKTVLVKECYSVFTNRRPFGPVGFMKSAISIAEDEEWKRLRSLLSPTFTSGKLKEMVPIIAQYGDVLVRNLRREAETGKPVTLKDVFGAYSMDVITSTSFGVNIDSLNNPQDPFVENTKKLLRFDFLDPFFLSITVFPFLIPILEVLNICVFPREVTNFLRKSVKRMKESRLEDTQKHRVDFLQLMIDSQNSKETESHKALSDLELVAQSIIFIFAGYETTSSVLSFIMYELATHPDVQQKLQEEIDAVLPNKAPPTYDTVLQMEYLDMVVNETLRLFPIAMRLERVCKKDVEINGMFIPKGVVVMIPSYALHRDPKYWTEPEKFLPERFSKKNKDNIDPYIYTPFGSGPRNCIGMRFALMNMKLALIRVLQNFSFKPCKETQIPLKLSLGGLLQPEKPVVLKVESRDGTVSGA
Sequence of Cytochrome P450 2C9 (P11712 whole entry): as the sequence (P11712 whole entry) above
Sequence of Cytochrome P450 3A4 (P08684 whole entry): as the sequence (P08684 whole entry) above

Compound: CC(C)(C)OC(=O)NC[C@H]1CC[C@H](CNC(=O)c2cc(N3CCC(CCO)CC3)nc3ccccc23)CC1
- IC50 (Acetyl-CoA carboxylase 2): 230 nM
- Ratio IC50 (Homo sapiens): 10
- IC50 (Acetyl-CoA carboxylase 1 [8]): 2300 nM
- logD [3]: 4.5

Compound: O=C(c1c2ccccc2cc2ccccc12)N1CCC(N2CCC[C@@H](C(=O)N3CCOCC3)C2)CC1
- Activity (Rattus norvegicus [9]): 50%

Compound: CC(C)(C)OC(=O)NC[C@H]1CC[C@H](CNC(=O)c2cc(Cl)nc3ccccc23)CC1
- logD [3]: 4.9

Compound: CC(C)(C)OC(=O)NC[C@H]1CC[C@H](CNC(=O)c2cc(-c3ccccc3)nc3[nH]ccc23)CC1
- IC50 (Acetyl-CoA carboxylase 2): 780 nM
- logD [3]: 4.7

Compound: CN(C)CCC1CCN(c2cc(C(=O)NC[C@H]3CC[C@H](CNC(=O)OC(C)(C)C)CC3)c3ccccc3n2)CC1
- inhibition at 13 µM (CYP2C9): < 50%
- clearance [10]: 46 mL/min/kg
- inhibition at 13 µM (CYP3A4): < 50%
- half-life [11]: 4.5 h
- IC50 (Acetyl-CoA carboxylase 2): 110 nM
- Ratio IC50 (Homo sapiens): 10
- clearance [2]: 32 mL/min/kg
- inhibition at 13 µM (CYP2C19): < 50%
- IC50 (Acetyl-CoA carboxylase 1 [8]): 1200 nM
- logD [3]: 3.6
- inhibition at 13 µM (CYP2D6): < 50%
- bioavailability [12]: 131%
- microsomal CLint at 1 µM [4]: 14 µL/min/mg
- Vd [13]: 6.7 L/kg
- IC50 (Acetyl-CoA carboxylase 1 [14]): 460 nM
- IC50 [15]: 190 nM
- fraction unbound at 18 h, 10 µM [5]: 0.034
- solubility at 16 h [6]: 79 µM (≈ 43.6 µg/mL)
- IC50 [16]: > 33000 nM
- Activity (Rattus norvegicus [9]): 50%
- Ratio (Rattus norvegicus [7]): 800
- inhibition at 13 µM (CYP1A2): < 50%

Compound: CCOC(=O)NC[C@H]1CC[C@H](CNC(=O)c2cc(N3CCC(CCN(C)C)CC3)nc3ccccc23)CC1
- IC50 (Acetyl-CoA carboxylase 2): 1400 nM
- IC50 (Acetyl-CoA carboxylase 1 [8]): 8000 nM
- logD [3]: 2.6

Compound: CN(C)CCC1CCN(c2cc(C(=O)NC[C@H]3CC[C@H](CNC(=O)OC4CCOCC4)CC3)c3ccccc3n2)CC1
- logD [3]: 2.3

Compound: CC(C)(C)OC(=O)NC[C@H]1CC[C@H](CNC(=O)c2cc(-c3ccc(C(=O)O)cc3)nc3ccccc23)CC1
- IC50 (Acetyl-CoA carboxylase 2): 750 nM
- IC50 (Acetyl-CoA carboxylase 1 [8]): 2900 nM
- logD [3]: 2.5

Compound: CC(C)(C)OC(=O)NC[C@H]1CC[C@H](CNC(=O)c2cc(N3CCNCC3)nc3ccccc23)CC1
- IC50 (Acetyl-CoA carboxylase 1 [8]): 13000 nM
- logD [3]: 2.9

The remaining lines, values ahead:

- fraction unbound at 18 h, 10 µM [1]: 0.005
- IC50 (Acetyl-CoA carboxylase 2): 210 nM
- clearance [2]: 60 mL/min/kg
- logD [3]: 5.9
- microsomal CLint at 1 µM [4]: 124 µL/min/mg
- fraction unbound at 18 h, 10 µM [5]: 0.001
- solubility at 16 h [6]: < 1 µM
- Ratio (Rattus norvegicus [7]): 12000
Compound: CC(C)(C)OC(=O)NC[C@H]1CC[C@H](CNC(=O)c2cc(-c3ccccc3)nc3ccccc23)CC1

- inhibition at 13 µM (CYP2C9): < 50%
- inhibition at 13 µM (CYP3A4): < 50%
- IC50 (Acetyl-CoA carboxylase 2): 730 nM
- inhibition at 13 µM (CYP2C19): < 50%
- IC50 (Acetyl-CoA carboxylase 1 [8]): 5300 nM
- logD [3]: 3.4
- inhibition at 13 µM (CYP2D6): < 50%
- microsomal CLint at 1 µM [4]: < 12 µL/min/mg
- solubility at 16 h [6]: 73 µM (≈ 40.4 µg/mL)
- inhibition at 13 µM (CYP1A2): < 50%
Compound: CN(C)CCN1CCN(c2cc(C(=O)NC[C@H]3CC[C@H](CNC(=O)OC(C)(C)C)CC3)c3ccccc3n2)CC1

- IC50 (Cytochrome P450 3A4): 2400 nM
- IC50 (Acetyl-CoA carboxylase 2): 52 nM
- clearance [2]: 104 mL/min/kg
- IC50 (Acetyl-CoA carboxylase 1 [8]): 240 nM
- logD [3]: 3.4
- microsomal CLint at 1 µM [4]: 14 µL/min/mg
- IC50 (Cytochrome P450 2C9): 800 nM
- solubility at 16 h [6]: 8 µM (≈ 4.02 µg/mL)
- IC50 (Cytochrome P450 1A2): 4000 nM
Compound: CC(C)(C)OC(=O)NC[C@H]1CC[C@H](CNC(=O)c2cc(-c3cccc(CN)c3)nc3ccccc23)CC1

- IC50 (Acetyl-CoA carboxylase 2): 570 nM
- IC50 (Acetyl-CoA carboxylase 1 [8]): 2300 nM
- logD [3]: 3.5
Compound: CC(C)(C)OC(=O)NC[C@H]1CC[C@H](CNC(=O)c2cc(-c3cn[nH]c3)nc3ccccc23)CC1

- IC50 (Acetyl-CoA carboxylase 1 [8]): 1300 nM
- logD [3]: 3.6
Compound: CN(C)CCn1cc(-c2cc(C(=O)NC[C@H]3CC[C@H](CNC(=O)OC(C)(C)C)CC3)c3ccccc3n2)cn1

— ChEMBL document CHEMBL1817551, “Design of small molecule inhibitors of acetyl-CoA carboxylase 1 and 2 showing reduction of hepatic malonyl-CoA levels in vivo in obese Zucker rats” (Bioorg Med Chem, 2011)
